Test results from ChEMBL document CHEMBL4219193, “Synthesis, biological evaluation and molecular docking study of 1-amino-2-aroylnaphthalenes against prostate cancer” (Bioorg Med Chem Lett, 2018).
Activity calls are given as the source filed them. The calls are words filed in the database; no cut-off is given here.

How the values were obtained:
Format in all cases: cell-based
[1] = target: RAC-alpha serine/threonine-protein kinase (Homo sapiens) (UniProt P31749); assay: Inhibition of AKT1 phosphorylation in human PC3 cells at 14 uM after 12 to 24 hrs by Western blot analysis
RAC-alpha serine/threonine-protein kinase (Homo sapiens), sequence (P31749 whole entry): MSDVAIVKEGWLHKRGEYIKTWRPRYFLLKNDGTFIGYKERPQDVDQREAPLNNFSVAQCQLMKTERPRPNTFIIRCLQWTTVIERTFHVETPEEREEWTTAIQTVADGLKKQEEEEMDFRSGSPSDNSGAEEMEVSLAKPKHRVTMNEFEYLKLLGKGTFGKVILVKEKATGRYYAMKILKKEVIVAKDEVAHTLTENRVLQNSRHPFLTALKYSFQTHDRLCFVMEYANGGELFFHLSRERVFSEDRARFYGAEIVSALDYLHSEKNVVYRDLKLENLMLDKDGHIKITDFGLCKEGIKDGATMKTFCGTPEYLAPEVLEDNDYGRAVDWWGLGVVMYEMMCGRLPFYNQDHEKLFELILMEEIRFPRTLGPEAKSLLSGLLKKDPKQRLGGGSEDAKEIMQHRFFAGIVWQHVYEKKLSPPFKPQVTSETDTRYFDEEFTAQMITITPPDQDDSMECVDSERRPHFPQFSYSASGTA
Summary of the method: (§1)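 Immunoblotting of PC-3 lysates for procaspase 8, procaspase 9 and phosphorylated Akt1, 2 and 3 after treatment at 14 µM, with samples collected at different time points.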

[2] = target: RAC-beta serine/threonine-protein kinase (Homo sapiens) (UniProt P31751); assay: Inhibition of AKT2 phosphorylation in human PC3 cells at 14 uM after 12 to 24 hrs by Western blot analysis; summary of the method: as §1
RAC-beta serine/threonine-protein kinase (Homo sapiens), sequence (P31751 whole entry): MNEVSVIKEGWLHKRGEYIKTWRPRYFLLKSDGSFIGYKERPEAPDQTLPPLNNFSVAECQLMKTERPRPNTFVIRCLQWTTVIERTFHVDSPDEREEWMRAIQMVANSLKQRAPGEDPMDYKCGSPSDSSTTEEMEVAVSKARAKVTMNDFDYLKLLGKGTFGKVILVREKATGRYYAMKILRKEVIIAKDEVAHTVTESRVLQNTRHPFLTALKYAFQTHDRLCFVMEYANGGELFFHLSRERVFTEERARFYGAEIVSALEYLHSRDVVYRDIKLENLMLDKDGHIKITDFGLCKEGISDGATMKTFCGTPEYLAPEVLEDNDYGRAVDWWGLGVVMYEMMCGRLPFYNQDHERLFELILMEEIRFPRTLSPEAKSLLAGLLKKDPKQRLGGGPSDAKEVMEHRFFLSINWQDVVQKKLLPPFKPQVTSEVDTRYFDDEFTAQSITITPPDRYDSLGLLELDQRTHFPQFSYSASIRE

[3] = target: RAC-gamma serine/threonine-protein kinase (Homo sapiens) (UniProt Q9Y243); assay: Inhibition of AKT3 phosphorylation in human PC3 cells at 14 uM after 12 to 24 hrs by Western blot analysis; summary of the method: as §1
RAC-gamma serine/threonine-protein kinase (Homo sapiens), sequence (Q9Y243 whole entry): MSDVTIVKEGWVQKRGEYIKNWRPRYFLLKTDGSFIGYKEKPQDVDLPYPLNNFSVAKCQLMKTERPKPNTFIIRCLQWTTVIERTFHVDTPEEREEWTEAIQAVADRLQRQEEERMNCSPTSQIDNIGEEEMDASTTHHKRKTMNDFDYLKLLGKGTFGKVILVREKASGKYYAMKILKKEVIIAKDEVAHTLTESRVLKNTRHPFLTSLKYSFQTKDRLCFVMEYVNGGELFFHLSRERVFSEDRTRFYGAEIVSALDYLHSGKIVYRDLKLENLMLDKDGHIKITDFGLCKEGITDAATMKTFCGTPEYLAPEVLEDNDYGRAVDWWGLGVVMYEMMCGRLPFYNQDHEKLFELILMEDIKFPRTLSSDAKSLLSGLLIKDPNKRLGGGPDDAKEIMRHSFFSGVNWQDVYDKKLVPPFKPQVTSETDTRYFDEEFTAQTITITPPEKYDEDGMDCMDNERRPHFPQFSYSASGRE

- inhibition [1]: Active
- inhibition [2]: Active
- inhibition [3]: Active
SMILES: CSc1c(C(=O)c2ccc(Br)cc2)c(N)c2ccccc2c1C#N
